From paper PMC8809242 (Acta Pharmacologica Sinica, 2022)

What was measured:
GR = GR nuclear translocation, confocal microscopy in A549 cells; assay type: cell-based, human; conditions: 10 μM, 2 h
[1] = test system: AP-1-dependent transcription (GR transrepression); assay type: cell-based; conditions: Homo sapiens, HeLa, read-out: IC50, AP-1 Luc transrepression
Outline: (§1)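 HeLa cells grown 24 h in 5% CSS DMEM, then lipofected for 24 h with 71 ng GRα, 5 ng Renilla, and 24 ng reporter (NF-κB-Luc or 5×AP-1-Luc). Cells were stimulated with TNF-α 5 ng/mL (NF-κB) or PMA 1 ng/mL (AP-1) plus test compound. Lysates were read by dual firefly/Renilla luciferase.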

RAW264.7 cells [2] = assay: Real-time quantitative PCR in LPS-stimulated RAW264.7 cells; assay type: cell-based, mouse; conditions: RAW264.7, 20 ng/mL LPS, 10 μM, 18 h
Outline: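 Mouse RAW264.7 macrophages (1 × 10^6 per well) were cultured 24 h in 3% CSS DMEM. They were then co-treated with 20 ng/mL LPS and 10 μM test compound for 18 h. Total RNA was reverse-transcribed and target transcripts were measured by SYBR Green qPCR, with GAPDH normalisation and 2^−ΔΔCt relative quantitation.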

PR = PR selectivity, ARR3tk-luciferase reporter in PC3 cells transfected with hPR; assay type: cell-based, human; conditions: various concentrations, 16 h; 10 nM progesterone = 100%
Outline: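 PR counter-screen in PC3 cells: 1 × 10^4 cells/well in 3% CSS DMEM for 24 h. Lipofection for 24 h with 50 ng hPR, 50 ng ARR3tk-luciferase, and 5 ng Renilla per well. Then 16 h exposure to 10 nM progesterone or test compound, and luciferase measurement.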

MR = MR selectivity, MMTV luciferase reporter in 293T cells transfected with pCMV-hMR; assay type: cell-based, human; conditions: various concentrations, 16 h; 10 nM aldosterone = 100%
Outline: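 Human MR counter-screen. 293T cells were seeded at 1 × 10^4 cells/well in 3% CSS DMEM for 24 h. They were then lipofected for 24 h with 71 ng pCMV-hMR, 24 ng pGL4.36 MMTV-luc2P, and 5 ng Renilla. Next they were treated for 16 h with 10 nM aldosterone or test compound. Firefly luciferase read-out.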

[3] = test system: NF-κB-dependent transcription (GR transrepression); assay type: cell-based; conditions: Homo sapiens, HeLa, read-out: IC50, NF-κB Luc transrepression
Outline: as §1

AR = assay type: cell-based, human; conditions: various concentrations, 72 h; 10 nM DHT = 100%
RAW264.7 cells [4] = assay type: cell-based, mouse; conditions: 10 μM with 20 ng/mL LPS overnight

CC(C)[C@H](NC(=O)C(C)(F)F)[C@H](Oc1ccc2c(cnn2-c2ccc(=O)n(C)c2)c1)c1ccccc1 [Azd9567]
GR nuclear translocation (GR): promoted the translocation of GR from the cytoplasm to the nucleus

C[C@@H]1C[C@H]2[C@@H]3CCC4=CC(=O)C=C[C@]4(C)[C@@]3(F)[C@@H](O)C[C@]2(C)[C@@]1(O)C(=O)CO [Dex, dexamethasone]
IC50 [1]: 48.8 ± 7.1 nM | SOCS3 mRNA regulation (Q-PCR) (RAW264.7 cells [2]): downregulated only by HT-15 but not Dex | off-target activation effect on PR (PR): strong activation effects | off-target activation effect on MR (MR): strong activation effects | GR nuclear translocation (GR): promoted the translocation of GR from the cytoplasm to the nucleus | IC50 [3]: 14 ± 2.19 nM | off-target activation effect on AR (AR): strong activation effects | number of repressed genes (RNA-seq) (RAW264.7 cells [4]): 117
